# Test results from ChEMBL document CHEMBL3525963, “Tissue distribution and elimination of [14C]apixaban in rats” (Drug Metab Dispos, 2011).
# Columns and labels:
# Settings in all cases: in vivo
# Brain [1] = assay: Biodistribution in male Sprague-Dawley rat brain at 5 mg/kg, po administered as single dose measured after 0.5 hrs; assay type: ADME, organism-based; parameters: dose 5 mg/kg, dosed compound name [14C]-apixaban, route oral
# Method in brief: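 Fasted male SD rats were dosed orally by gavage with a single 5 mg/kg (100 μCi/kg) dose of [14C]apixaban, formulated at 1.0 mg/mL and 20 μCi/mL in 0.5% Tween 80/Labrafil. One rat was euthanized per time point and the carcass frozen and sectioned at 40 µm. Brain was quantified by QWBA against [14C]glucose calibration standards, as µg eq/g (LLOQ 0.037 µg eq/g).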
# Rattus norvegicus [2] = assay: Biodistribution in pregnant Sprague-Dawley rat brown fat at 5 mg/kg, po administered as single dose measured after 48 hrs; assay type: ADME, organism-based, Brown adipose tissue; parameters: dose 5 mg/kg, dosed compound name [14C]-apixaban, route oral
# Method in brief: (§1)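 Fasted pregnant SD rats (n=6, 270-319 g) each received one oral gavage dose of [14C]apixaban, 5 mg/kg (100 μCi/kg), in 0.5% Tween 80/Labrafil. One rat was killed at each of 0.5, 1, 4, 8, 24 and 48 h. Carcasses were frozen in hexane/dry ice, cut into 40 µm sagittal sections, exposed to phosphor plates and quantified against [14C]glucose standards as µg eq/g. LLOQ was 0.037 µg eq/g.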
# Thymus = assay: Biodistribution in male Sprague-Dawley rat thymus at 5 mg/kg, po administered as single dose measured after 4 hrs; assay type: ADME, organism-based; parameters: dose 5 mg/kg, dosed compound name [14C]-apixaban, route oral
# Rattus norvegicus [3] = assay: Biodistribution in male Sprague-Dawley rat salivary gland at 5 mg/kg, po administered as single dose measured after 72 hrs; assay type: ADME, organism-based; parameters: dose 5 mg/kg, dosed compound name [14C]-apixaban, route oral
# Method in brief: (§2)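 Fasted male SD rats (225-252 g) each received one oral gavage dose of [14C]apixaban, 5 mg/kg (100 μCi/kg), in 0.5% Tween 80/Labrafil vehicle. One rat was killed per time point, from 0.5 to 168 h. Frozen carcasses were cut into 40 µm sagittal whole-body sections and read by QWBA phosphor imaging against [14C]glucose calibrants. Results are in µg apixaban eq/g; BLQ <0.037 µg eq/g.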
# Pancreas [4] = assay: Biodistribution in female Sprague-Dawley rat pancreas at 5 mg/kg, po administered as single dose measured after 1 hr; assay type: ADME, organism-based; parameters: dose 5 mg/kg, dosed compound name [14C]-apixaban, route oral
# Method in brief: (§3)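 [¹⁴C]Apixaban given by oral gavage at 5 mg/kg (100 μCi/kg) in 0.5% Tween 80 in Labrafil (1.0 mg/mL dosing solution) to rats fasted overnight through 4 h post-dose. One rat per time point; carcass frozen in hexane/dry ice. Quantitative whole-body autoradiography used 40 µm sagittal sections and a phosphor imaging plate calibrated with [¹⁴C]glucose standards (0.001–6.5 μCi/g). Read-out in µg eq apixaban/g; LLOQ 0.037 μg eq/g.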
# Pancreas [5] = assay: Biodistribution in male Sprague-Dawley rat pancreas at 5 mg/kg, po administered as single dose measured after 4 hrs; assay type: ADME, organism-based; parameters: dose 5 mg/kg, dosed compound name [14C]-apixaban, route oral
# Method in brief: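 [14C]apixaban (1.0 mg/mL, 20 μCi/mL) in 0.5% Tween 80 in Labrafil, given by oral gavage at 100 μCi/kg to male rats (225-252 g) fasted overnight through 4 h post-dose. One rat per time point. Carcasses frozen in hexane/dry ice and cut into 40 µm sagittal sections. QWBA read on phosphor plates against [14C]glucose standards, reported as µg eq/g. LLOQ 0.037 µg eq/g.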
# Plasma = assay: Drug metabolism in Sprague-Dawley rat plasma assessed as apixaban level at 5 mg/kg, po by HPLC method; assay type: ADME, organism-based; parameters: dose 5 mg/kg, dosed compound name [14C]-apixaban, route oral
# Method in brief: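 After a 5 mg/kg oral dose, samples were radioprofiled by HPLC. The column was C18 with a 0.4% formic acid (pH 3.2)/acetonitrile gradient at 0.7 mL/min. Fractions were collected every 0.25 min and counted for radioactivity. Peaks were identified by ESI LC/MS/MS against synthetic standards. Milk was taken at 1, 6, 12 and 24 h.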
# Rattus norvegicus [6] = assay: Biodistribution in fetal brain of pregnant Sprague-Dawley rat at 5 mg/kg, po administered as single dose measured after 48 hrs; assay type: ADME, organism-based; parameters: dose 5 mg/kg, dosed compound name [14C]-apixaban, route oral
# Method in brief: (§4)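 Quantitative whole-body autoradiography was run after a single 5 mg/kg (100 μCi/kg) oral gavage to fasted female or pregnant SD rats, one rat per time point. Carcasses were frozen in hexane/dry ice, and 40 µm sagittal sections were dried at −20°C for at least 48 h. Sections were exposed to a phosphor plate alongside [14C]glucose standards (0.001–6.5 µCi/g). Results are µg eq/g, with LLOQ 0.037 µg eq/g.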
# Adrenal gland [7] = assay: Biodistribution in female Sprague-Dawley rat adrenal gland at 5 mg/kg, po administered as single dose measured after 8 hrs; assay type: ADME, organism-based; parameters: dose 5 mg/kg, dosed compound name [14C]-apixaban, route oral; method in brief: as §3
# Pancreas [8] = assay: Biodistribution in female Sprague-Dawley rat pancreas at 5 mg/kg, po administered as single dose measured after 8 hrs; assay type: ADME, organism-based; parameters: dose 5 mg/kg, dosed compound name [14C]-apixaban, route oral; method in brief: as §3
# [9] = Drug level in lactating Sprague-Dawley rat milk at 5 mg/kg, po administered as single dose after 1 hr; assay type: ADME, organism-based; parameters: dose 5 mg/kg, dosed compound name [14C]-apixaban, route oral
# Rattus norvegicus [10] = assay: Biodistribution in pregnant Sprague-Dawley rat bone marrow at 5 mg/kg, po administered as single dose measured after 48 hrs; assay type: ADME, organism-based; parameters: dose 5 mg/kg, dosed compound name [14C]-apixaban, route oral; method in brief: as §1
# Spleen = assay: Biodistribution in pregnant Sprague-Dawley rat spleen at 5 mg/kg, po administered as single dose measured after 4 hrs; assay type: ADME, organism-based; parameters: dose 5 mg/kg, dosed compound name [14C]-apixaban, route oral
# Blood [11] = assay: Biodistribution in pregnant Sprague-Dawley rat blood at 5 mg/kg, po administered as single dose measured after 48 hrs; assay type: ADME, organism-based; parameters: dose 5 mg/kg, dosed compound name [14C]-apixaban, route oral; method in brief: as §1
# Rattus norvegicus [12] = assay: Biodistribution in pregnant Sprague-Dawley rat amnion at 5 mg/kg, po administered as single dose measured after 24 hrs; assay type: ADME, organism-based; parameters: dose 5 mg/kg, dosed compound name [14C]-apixaban, route oral
# Muscle tissue [13] = assay: Biodistribution in male Sprague-Dawley rat muscle at 5 mg/kg, po administered as single dose measured after 72 hrs; assay type: ADME, organism-based; parameters: dose 5 mg/kg, dosed compound name [14C]-apixaban, route oral; method in brief: as §2
# Brain [14] = assay: Biodistribution in pregnant Sprague-Dawley rat brain at 5 mg/kg, po administered as single dose measured after 0.5 hrs; assay type: ADME, organism-based; parameters: dose 5 mg/kg, dosed compound name [14C]-apixaban, route oral
# Pancreas [15] = assay: Biodistribution in pregnant Sprague-Dawley rat pancreas at 5 mg/kg, po administered as single dose measured after 0.5 hrs; assay type: ADME, organism-based; parameters: dose 5 mg/kg, dosed compound name [14C]-apixaban, route oral
# Blood [16] = assay: Biodistribution in male Sprague-Dawley rat blood at 5 mg/kg, po administered as single dose measured after 24 hrs; assay type: ADME, organism-based; parameters: dose 5 mg/kg, dosed compound name [14C]-apixaban, route oral; method in brief: as §2
# Blood [17] = assay: Biodistribution in female Sprague-Dawley rat blood at 5 mg/kg, po administered as single dose measured after 72 hrs; assay type: ADME, organism-based; parameters: dose 5 mg/kg, dosed compound name [14C]-apixaban, route oral; method in brief: as §4
# Rattus norvegicus [18] = assay: Biodistribution in male Sprague-Dawley rat kidney cortex at 5 mg/kg, po administered as single dose measured after 0.5 hrs; assay type: ADME, organism-based; parameters: dose 5 mg/kg, dosed compound name [14C]-apixaban, route oral
# Adrenal gland [19] = assay: Biodistribution in female Sprague-Dawley rat adrenal gland at 5 mg/kg, po administered as single dose measured after 4 hrs; assay type: ADME, organism-based; parameters: dose 5 mg/kg, dosed compound name [14C]-apixaban, route oral; method in brief: as §3
# Heart = assay: Biodistribution in pregnant Sprague-Dawley rat heart at 5 mg/kg, po administered as single dose measured after 48 hrs; assay type: ADME, organism-based; parameters: dose 5 mg/kg, dosed compound name [14C]-apixaban, route oral; method in brief: as §1
# Rattus norvegicus [20] = assay: Biodistribution in fetal blood of pregnant Sprague-Dawley rat at 5 mg/kg, po administered as single dose measured after 24 hrs; assay type: ADME, organism-based; parameters: dose 5 mg/kg, dosed compound name [14C]-apixaban, route oral; method in brief: as §4
# Muscle tissue [21] = assay: Biodistribution in female Sprague-Dawley rat muscle at 5 mg/kg, po administered as single dose measured after 8 hrs; assay type: ADME, organism-based; parameters: dose 5 mg/kg, dosed compound name [14C]-apixaban, route oral; method in brief: as §3
# Pancreas [22] = assay: Biodistribution in female Sprague-Dawley rat pancreas at 5 mg/kg, po administered as single dose measured after 72 hrs; assay type: ADME, organism-based; parameters: dose 5 mg/kg, dosed compound name [14C]-apixaban, route oral; method in brief: as §4
# Blood [23] = assay: AUC (0 to infinity) in lactating Sprague-Dawley rat blood at 5 mg/kg, po administered as single dose; assay type: ADME, organism-based; parameters: time infinity, dose 5 mg/kg, dosed compound name [14C]-apixaban, route oral
# Harderian gland = assay: Biodistribution in male Sprague-Dawley rat harderian gland at 5 mg/kg, po administered as single dose measured after 4 hrs; assay type: ADME, organism-based; parameters: dose 5 mg/kg, dosed compound name [14C]-apixaban, route oral; method in brief: as §3
# Rattus norvegicus [24] = assay: Biodistribution in male Sprague-Dawley rat salivary gland at 5 mg/kg, po administered as single dose measured after 24 hrs; assay type: ADME, organism-based; parameters: dose 5 mg/kg, dosed compound name [14C]-apixaban, route oral
smiles,measurement,setting,value
COc1ccc(-n2nc(C(N)=O)c3c2C(=O)N(c2ccc(N4CCCC[14C]4=O)cc2)CC3)cc1,Radiolabel recovery,Brain [1],0.05 ugequiv/g
same,Radiolabel recovery,Rattus norvegicus [2],Not detected assumed BLQ
same,Radiolabel recovery,Thymus,0.23 ugequiv/g
same,Radiolabel recovery,Rattus norvegicus [3],Not detected assumed BLQ
same,Radiolabel recovery,Pancreas [4],0.62 ugequiv/g
same,Radiolabel recovery,Pancreas [5],0.55 ugequiv/g
same,Compound recovery,Plasma,97%
same,Radiolabel recovery,Rattus norvegicus [6],Not detected assumed BLQ
same,Radiolabel recovery,Adrenal gland [7],0.3 ugequiv/g
same,Radiolabel recovery,Pancreas [8],0.19 ugequiv/g
same,Radiolabel recovery,[9],4.56 µg/mL
same,Radiolabel recovery,Rattus norvegicus [10],Not detected assumed BLQ
same,Radiolabel recovery,Spleen,0.47 ugequiv/g
same,Radiolabel recovery,Blood [11],Not detected assumed BLQ
same,Radiolabel recovery,Rattus norvegicus [12],3.52 ugequiv/g
same,Radiolabel recovery,Muscle tissue [13],Not detected assumed BLQ
same,Radiolabel recovery,Brain [14],0.05 ugequiv/g
same,Radiolabel recovery,Pancreas [15],0.89 ugequiv/g
same,Radiolabel recovery,Blood [16],Not sampled as not visualised in autoradiograph
same,Radiolabel recovery,Blood [17],Not detected assumed BLQ
same,Radiolabel recovery,Rattus norvegicus [18],0.81 ugequiv/g
same,Radiolabel recovery,Adrenal gland [19],0.9 ugequiv/g
same,Radiolabel recovery,Heart,Not detected assumed BLQ
same,Radiolabel recovery,Rattus norvegicus [20],Not detected assumed BLQ
same,Radiolabel recovery,Muscle tissue [21],0.08 ugequiv/g
same,Radiolabel recovery,Pancreas [22],Not sampled as not visualised in autoradiograph
same,AUC,Blood [23],1960 ngequiv.hr/g
same,Radiolabel recovery,Harderian gland,0.42 ugequiv/g
same,Radiolabel recovery,Rattus norvegicus [24],< 0.037 ugequiv/g
